Assay results reported in PMC4378865 (Journal of biomolecular screening, 2014).

Assays:
[1] = cited from earlier work
T. brucei MetRS [2] = target: T1, T. brucei MetRS (Trypanosoma brucei brucei, UniProt Q38C91); assay: Orthogonal fluorescence polarization AMP production assay; type: biochemical
T1 sequence (Q38C91 1-773): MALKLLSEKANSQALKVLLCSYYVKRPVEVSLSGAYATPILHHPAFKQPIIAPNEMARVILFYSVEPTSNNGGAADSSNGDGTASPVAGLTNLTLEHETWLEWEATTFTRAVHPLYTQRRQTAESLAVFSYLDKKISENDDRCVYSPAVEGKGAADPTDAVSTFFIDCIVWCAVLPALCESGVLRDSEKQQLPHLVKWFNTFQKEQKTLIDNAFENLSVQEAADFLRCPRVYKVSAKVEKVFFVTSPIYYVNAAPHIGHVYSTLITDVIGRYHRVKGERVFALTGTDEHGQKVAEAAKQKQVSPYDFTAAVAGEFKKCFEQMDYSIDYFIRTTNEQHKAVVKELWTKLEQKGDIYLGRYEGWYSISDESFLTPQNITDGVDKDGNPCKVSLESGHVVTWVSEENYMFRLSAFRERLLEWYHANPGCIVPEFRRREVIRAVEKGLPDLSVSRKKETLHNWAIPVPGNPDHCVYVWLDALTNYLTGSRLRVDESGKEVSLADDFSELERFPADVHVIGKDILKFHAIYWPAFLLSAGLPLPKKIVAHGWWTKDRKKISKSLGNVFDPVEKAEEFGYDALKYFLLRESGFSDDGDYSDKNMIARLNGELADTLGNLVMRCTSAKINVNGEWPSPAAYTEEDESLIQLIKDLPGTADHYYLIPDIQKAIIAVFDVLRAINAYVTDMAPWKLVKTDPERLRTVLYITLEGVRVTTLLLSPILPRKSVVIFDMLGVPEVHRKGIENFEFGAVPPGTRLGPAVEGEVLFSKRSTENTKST
In short: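 Concentration-response was run in triplicate as a 10-point serial dilution from 120 µM. AMP was detected by FP with a Transcreener AMP²/GMP² reagent (Cy5, excitation 620 nm, emission 688 nm), with FP = (S − P)/(P + S). Percent inhibition was normalized per plate between DMSO-only wells and wells with 1.5 µM reference inhibitor.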

T. brucei MetRS [3] = target: T1, T. brucei MetRS; assay: Luminescence; type: biochemical
T. brucei MetRS [4] = target: T1, T. brucei MetRS; conditions: formerly shown; cited from earlier work
[5] = target: T2, human mitochondrial MetRS (Homo sapiens, UniProt Q96GW9); assay: Aminoacylation assay, selectivity counterscreen; type: biochemical
T2 sequence (Q96GW9 30-593): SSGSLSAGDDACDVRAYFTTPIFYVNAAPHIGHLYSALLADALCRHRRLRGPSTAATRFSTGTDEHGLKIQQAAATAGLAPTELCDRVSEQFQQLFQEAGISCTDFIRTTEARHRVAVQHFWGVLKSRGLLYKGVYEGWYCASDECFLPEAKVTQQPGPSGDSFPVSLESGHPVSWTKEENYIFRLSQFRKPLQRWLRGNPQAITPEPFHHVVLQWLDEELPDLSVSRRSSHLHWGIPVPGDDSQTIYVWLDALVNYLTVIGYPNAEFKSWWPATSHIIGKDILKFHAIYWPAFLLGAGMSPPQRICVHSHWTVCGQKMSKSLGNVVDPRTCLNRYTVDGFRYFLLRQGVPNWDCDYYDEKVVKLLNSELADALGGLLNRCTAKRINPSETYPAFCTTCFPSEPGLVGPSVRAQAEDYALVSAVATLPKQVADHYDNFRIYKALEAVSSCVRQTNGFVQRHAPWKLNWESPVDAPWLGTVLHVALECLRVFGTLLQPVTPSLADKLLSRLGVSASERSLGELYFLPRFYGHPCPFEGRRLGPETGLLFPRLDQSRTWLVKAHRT

Jurkat cells = assay: Jurkat cell cytotoxicity counterscreen; type: cell-based
In short: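 Jurkat E6.1 suspension cells grown in RPMI-1640 with 10% dialyzed FBS, NEAA, pyruvate, HEPES, glutamine and antibiotic-antimycotic at 37 °C, 5% CO₂. CellTiter-Glo added, 10 min RT, then luminescence read. Tested in triplicate. Data normalized per plate: 8 µM doxorubicin as high control, DMSO as low control.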

T. brucei MetRS [6] = target: T1, T. brucei MetRS; assay: Aminoacylation assay, incorporation of [3H]L-methionine into tRNA; type: biochemical
[7] = fluorescence polarization assay
[8] = luminescence ATP depletion assay, 1536-well

Oc1cc(NCCCNCc2cc(Cl)cc(Cl)c2)nc2ccccc12 [CID 18353708, 2-((3-((3,5-dichlorobenzyl)amino)propyl)amino)quinolin-4(1H)-one, reference compound]
bioavailability [1]: poor bioavailability
IC50 (T. brucei MetRS [2]): 0.0303 ± 0.00481 µM
Hill slope (T. brucei MetRS [2]; fluorescence polarization assay, N=3): 4.34 ± 0.17
IC50 (T. brucei MetRS [3]): 0.0242 ± 0.00274 µM
Hill slope (T. brucei MetRS [3]; luminescence ATP depletion assay, N=11): 4.41 ± 0.56
inhibition of T. brucei MetRS (T. brucei MetRS [4]): sub-micromolar inhibition

Cn1nc(C(F)(F)F)c(-c2cccc(C(F)(F)F)c2)c1NC(=O)Nc1ccc(F)cc1 [CID 2810697]
activity in fluorescence polarization assay (T. brucei MetRS [2]; dose response curve): inactivity

CN(Cc1cc(Cl)cc(Cl)c1)[C@H]1C[C@H]2c3[nH]c4ccccc4c3CCN2C(=O)[C@H]1CO [CID 46902334]
% inhibition ([5]; at 1, human mitochondrial MetRS): 14.3%
% inhibition ([5]; at 10, human mitochondrial MetRS): 80.3%

O=C(CCCSc1ccc(Cl)cc1)Nc1ccccc1O [CID 16312830]
activity in the Jurkat cytotoxicity assay (Jurkat cells; dose response, highest dilution 83.3 M): activity

O=C(CN1CCSC1=NCc1ccccc1)c1ccc(Cl)c(Cl)c1 [CID 4656759]
% inhibition (T. brucei MetRS [6]): 28%

O=C(Cn1cc(C(=O)C(=O)N2CCOCC2)c2ccccc21)Nc1cccc(C(F)(F)F)c1 [CID 2973195]
IC50 (Jurkat cells; Jurkat cytotoxicity assay): > 83 µM
pIC50 (Jurkat cells; Jurkat cytotoxicity assay): < 4.08
IC50 (T. brucei MetRS [2]; [7]): 0.292 µM
pIC50 (T. brucei MetRS [2]; [7]): 6.53
IC50 (T. brucei MetRS [3]; [8]): 0.171 µM
pIC50 (T. brucei MetRS [3]; [8]): 6.77

COc1cccc(NC(=O)CSc2nnc3c(n2)[nH]c2ccc(C)cc23)c1 [CID 24793614]
IC50 (T. brucei MetRS [3]; [8]): 0.044 µM
